Reference: ChEMBL document CHEMBL4393737, “Synthesis of quinoline derivatives as diabetic II inhibitors and molecular docking studies” (Bioorg Med Chem, 2019)

Tests used:
[1] = Inhibition of Saccharomyces cerevisiae alpha-glucosidase using para-nitrophenyl-alpha-D-glucopyranoside as substrate preincubated for 5 mins followed by substrate addition and measured after 5 mins
In short: (§1)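 Baker's yeast α-glucosidase (EC 3.2.1.20) in 100 mM phosphate buffer, pH 6.8. Compounds came from 5 mg/mL DMSO stocks and were incubated with enzyme for 5 min. p-Nitrophenyl-α-D-glucopyranoside (5 mM solution) was then added and incubated for 5 min, and absorbance read at 405 nm. Blanks with buffer in place of substrate gave background; acarbose served as positive control.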

Saccharomyces cerevisiae = assay: Inhibition of Saccharomyces cerevisiae alpha-glucosidase using para-nitrophenyl-alpha-D-glucopyranoside as substrate preincubated for 5 mins followed by substrate addition and measured after 5 mins relative to control; design: concentration or dose not given beside the values; in short: as §1

Structure (SMILES)	IC50 ([1]; read-out: IC50)	inhibition (Saccharomyces cerevisiae)	IC50 [1]
O=C(N/N=C\c1cccc(O)c1O)c1ccc2ncccc2c1	9.4 µM	–	–
O=C(N/N=C\c1ccco1)c1ccc2ncccc2c1	28.6 µM	–	–
O=C(N/N=C\c1cc(O)ccc1O)c1ccc2ncccc2c1	12.4 µM	–	–
COc1ccc(O)c(/C=N\NC(=O)c2ccc3ncccc3c2)c1	18.4 µM	–	–
Cc1cccc(C)c1/C=N\NC(=O)c1ccc2ncccc2c1	–	< 50%	Not Active
O=C(N/N=C\c1ccc(O)cc1O)c1ccc2ncccc2c1	14.1 µM	–	–
O=C(N/N=C\c1ccc(F)cc1)c1ccc2ncccc2c1	28.9 µM	–	–
O=C(N/N=C\c1ccccc1[N+](=O)[O-])c1ccc2ncccc2c1	37.6 µM	–	–
COc1ccc(/C=N\NC(=O)c2ccc3ncccc3c2)c(O)c1	21.6 µM	–	–
O=C(N/N=C\c1cccs1)c1ccc2ncccc2c1	35.7 µM	–	–
O=C(N/N=C\c1cccc(O)c1)c1ccc2ncccc2c1	48.5 µM	–	–
O=C(N/N=C\c1ccc(O)cc1)c1ccc2ncccc2c1	23.5 µM	–	–
COc1ccc(/C=N\NC(=O)c2ccc3ncccc3c2)cc1O	14.4 µM	–	–
COc1ccc(/C=N\NC(=O)c2ccc3ncccc3c2)cc1OC	–	< 50%	Not Active

Second part, the molecule after the results:

IC50 ([1]; read-out: IC50)	inhibition (Saccharomyces cerevisiae)	IC50 [1]	Structure (SMILES)
–	< 50%	Not Active	COc1ccc(/C=N\NC(=O)c2ccc3ncccc3c2)cc1
6.2 µM	–	–	O=C(N/N=C\c1ccc(O)c(O)c1)c1ccc2ncccc2c1
–	< 50%	Not Active	O=C(N/N=C\c1ccc([N+](=O)[O-])cc1)c1ccc2ncccc2c1
7.4 µM	–	–	O=C(N/N=C\c1ccccc1F)c1ccc2ncccc2c1
–	< 50%	Not Active	O=C(N/N=C\c1ccncc1)c1ccc2ncccc2c1
–	< 50%	Not Active	O=C(N/N=C\c1cccnc1)c1ccc2ncccc2c1
13.2 µM	–	–	O=C(N/N=C\c1ccccc1O)c1ccc2ncccc2c1
38.4 µM	–	–	O=C(N/N=C\c1ccccn1)c1ccc2ncccc2c1
–	< 50%	Not Active	O=C(N/N=C\c1cccc([N+](=O)[O-])c1)c1ccc2ncccc2c1
–	< 50%	Not Active	COc1cccc(/C=N\NC(=O)c2ccc3ncccc3c2)c1
48.2 µM	–	–	O=C(N/N=C\c1cccc(F)c1)c1ccc2ncccc2c1
